These results are taken from article PMC2266610 (The Journal of General Physiology, 2005).

The assay concerns the target T1, homomeric (CNGA1) rod CNG channel (Bos taurus, UniProt Q00194).
T1 sequence (Q00194 1-690): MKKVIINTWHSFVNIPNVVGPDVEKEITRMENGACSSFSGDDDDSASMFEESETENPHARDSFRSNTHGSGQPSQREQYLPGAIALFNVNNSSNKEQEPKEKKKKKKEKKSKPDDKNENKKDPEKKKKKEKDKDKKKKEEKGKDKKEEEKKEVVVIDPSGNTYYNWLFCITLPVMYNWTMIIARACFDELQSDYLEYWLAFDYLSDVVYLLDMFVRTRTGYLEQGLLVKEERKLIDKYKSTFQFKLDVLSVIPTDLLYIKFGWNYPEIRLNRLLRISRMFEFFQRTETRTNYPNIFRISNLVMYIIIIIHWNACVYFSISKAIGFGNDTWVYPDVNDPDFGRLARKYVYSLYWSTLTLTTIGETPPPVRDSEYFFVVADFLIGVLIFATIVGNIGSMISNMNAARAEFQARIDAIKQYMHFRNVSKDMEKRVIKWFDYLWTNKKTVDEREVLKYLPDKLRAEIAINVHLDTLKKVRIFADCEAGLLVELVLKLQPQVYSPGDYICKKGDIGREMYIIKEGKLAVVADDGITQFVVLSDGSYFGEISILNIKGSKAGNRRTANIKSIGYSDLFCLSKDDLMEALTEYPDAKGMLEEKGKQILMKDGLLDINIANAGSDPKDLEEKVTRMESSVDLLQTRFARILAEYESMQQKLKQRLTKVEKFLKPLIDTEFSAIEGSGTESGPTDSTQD
It counts as biochemical, bovine. The settings on record: saturating (2 mM) cGMP; for Inhibitory potency: result in words. The gist of the method: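 CNGA1 cRNA was injected into Xenopus oocytes (16°C, 3–12 d). Inside-out patches at room temperature were held in low-divalent Na solution (pH 7.2), with 2 mM cGMP intracellular and niflumic acid extracellular. Retinoid from ethanol stocks was mixed into the bath under dim light after phosphatase-driven affinity shifts finished. Current at +100 mV was taken at ~1 h steady state, leak-subtracted, normalized to pre-drug current, and Hill-fitted.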

“Also recorded” adds a separate entry of the source.

Consider `CC1=C(/C=C/C(C)=C/C=C/C(C)=C/C(=O)O)C(C)(C)CCC1` [RA, all-trans-retinoic acid], for which the Inhibitory potency result is “No inhibition”. Further, under “400 nM, after 1 h, representative patch”, the “Inhibition of current at 400 nM retinoid” value was “did not inhibit; also recorded: no inhibition”.

On to `CC(=O)/C=C/C1=C(C)CCCC1(C)C` [β-ionone], for which the Inhibitory potency entry is reported as “No inhibition”. Moreover, the “Inhibition of current at 10 μM retinoid” value (10 μM, after 1 h) was “unable to inhibit; also recorded: no change in current”.
